Measured values from ChEMBL document CHEMBL4196106, “From Naproxen Repurposing to Naproxen Analogues and Their Antiviral Activity against Influenza A Virus” (J Med Chem, 2018).
Calls of active or inactive are those of the source. The rule behind the calls is not given here.

What was measured:
[1] = tested on: Influenza A virus; test: Antiviral activity against Influenza A virus (A/Puerto Rico/8/1934(H1N1)) infected in C57BL/6J mouse assessed as recovery of weight loss at 8 mg/mouse/day, ip qd […] starting at 5 to 10 mins post infection measured up to day 12; assay type: functional, organism-based
[2] = tested on: Influenza A virus; test: Antiviral activity against Influenza A virus (A/Puerto Rico/8/1934(H1N1)) infected in C57BL/6J mouse assessed as decrease in viral load in bronchoalveolar lavage at 8 mg/mouse/day, ip qd treated up to day 2 starting at 5 to 10 mins post infection relative to control; assay type: functional
Procedure, shortened: (§1)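 Female C57BL/6J mice, 5–6 weeks old, were anaesthetised with ketamine/xylazine (43/5 mg/kg) and inoculated intranasally with A/PR/8/34 at 500 PFU. Treatment was i.p. once daily on days 0, 1 and 2, starting 5–10 min after inoculation; 1 mg/mouse is 50 mg/kg and 8 mg/mouse is 400 mg/kg. BAL infectious titre was measured by plaque assay against saline-treated mice.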

[3] = tested on: Influenza A virus; test: Antiviral activity against Influenza A virus (A/Puerto Rico/8/1934(H1N1)) infected in C57BL/6J mouse assessed as increase in mouse survival at 8 mg/mouse/day, ip qd treated up to day 2 starting at 5 to 10 mins post infection measured at day 12; assay type: functional, organism-based
Procedure, shortened: (§2)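 Intranasal A/PR/8/34 challenge at 500 PFU in female C57BL/6J mice, 5–6 weeks old, under ketamine/xylazine. Dosing was i.p. once daily on days 0, 1 and 2, starting 5–10 min post-inoculation; 1 mg/mouse is 50 mg/kg and 8 mg/mouse is 400 mg/kg. There were 10 mice per group, with saline vehicle. Survival and body weight were scored daily, with 20% weight loss as the mortality endpoint.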

[4] = tested on: Influenza A virus; test: Antiviral activity against pandemic Influenza A virus (A/Netherlands/602/09(H1N1)) infected in MDCK cells at MOI of 10^-3 assessed as decrease in viral load after 18 hrs by immunofluorescence analysis; assay type: functional, organism-based
[5] = Safety index, ratio of compound CC50 to naproxen CC50 for MDCK cells by MTT assay; assay type: ADME, cell-based, Canis lupus familiaris; details: dog
[6] = Selectivity index, ratio of CC50 for MDCK cells to IC50 for pandemic Influenza A virus (A/Netherlands/602/09(H1N1)) infected in MDCK cells at MOI of 10^-3 after 18 hrs; assay type: toxicity, cell-based; details: dog, read-out: Ratio CC50/IC50
[7] = tested on: Influenza A virus; test: Stabilization of Influenza A virus nucleoprotein assessed as melting temperature at 5 to 15 uM measured for 10 mins
[8] = Cytotoxicity against MDCK cells assessed as reduction in cell viability after 48 hrs by trypan blue staining based method; set-up: species or system Canis lupus familiaris; details: dog
Procedure, shortened: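 MDCK cells, 3.2 x 10^5 per well, were grown 24 h and then exposed to serial compound dilutions under the same conditions as the MTT test. At 48 h, cells were washed, trypsinised and stained with Trypan blue, and viable and dead cells were counted by phase-contrast microscopy.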

[9] = tested on: MDCK; test: Inhibition of nucleoprotein/polymerase acidic protein (1 to 27 residues) interaction in Influenza A virus (A/WSN/1933 (H1N1)) infected in MDCK cells by Western blot analysis; assay type: cell-based
Procedure, shortened: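 MDCK cells were infected with A/WSN/33 at MOI 2 for 18 h and lysed in PBS with protease inhibitors and 0.5% NP40 by freezing; nucleic acids were not digested. Streptavidin beads loaded with 250 µM biotinylated PA(1-27) were incubated with the lysate 18 h at 4 °C, with or without compound. Bound NP was detected by anti-NP monoclonal western blot.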

[10] = tested on: Influenza A virus; test: Antiviral activity against Influenza A virus (A/Puerto Rico/8/1934(H1N1)) infected in C57BL/6J mouse assessed as decrease in viral load in bronchoalveolar lavage at 1 mg/mouse/day, ip qd treated up to day 2 starting at 5 to 10 mins post infection relative to control; assay type: functional; procedure, shortened: as §1
[11] = tested on: Influenza A virus; test: Antiviral activity against Influenza A virus (A/Udorn/1972 (H3N2)) infected in MDCK cells at MOI of 10^-3 assessed as decrease in viral load after 18 hrs by crystal violet staining-based plaque assay; assay type: functional, organism-based
[12] = target: PA/PB1 (Influenza A virus (A/Puerto Rico/8/1934(H1N1)), UniProt P03431+P03433); test: Binding affinity to biotin labelled Influenza A virus polymerase acidic protein (1 to 27 residues) by surface plasmon resonance analysis; assay type: protein assay
Procedure, shortened: (§3)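 Biotinylated PA(1-27) was captured on the chip at about 1500 RU, with a scrambled peptide on the same chip at similar RU. NP (12–2500 nM), alone or as NP-DNA complex, was injected with or without compound up to 50 µM. Running buffer was 20 mM Tris-HCl pH 7.4, 300 mM NaCl, 0.005% P20, at 25 °C and 30 µl/min. Regeneration used guanidinium chloride then 10 mM NaOH.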

[13] = tested on: Influenza A virus; test: Potency index, ratio of naproxen IC50 to compound IC50 for Influenza A virus (A/WSN/1933(H1N1)) infected in MDCK cells at MOI of 2 after 18 hrs by immunofluorescence analysis; assay type: functional
[14] = tested on: Influenza A virus; test: Antiviral activity against Influenza A virus (A/Puerto Rico/8/1934(H1N1)) infected in ip dosed C57BL/6J mouse assessed as increase in mouse survival administered once daily treated up to day 2 starting at 5 to 10 mins post infection; assay type: functional, organism-based; procedure, shortened: as §2
[15] = tested on: Influenza A virus; test: Antiviral activity against Influenza A virus (A/Udorn/1972 (H3N2)) infected in human A549 cells assessed as decrease in viral load after 18 hrs by immunofluorescence analysis; assay type: functional, organism-based; details: A549, 18 h
Procedure, shortened: (§4)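 MDCK or A549 cells, 0.32 x 10^6 per well, were held 24 h serum-free to 80% confluence and then infected at MOI 2. Compound (0.1–500 µM) or vehicle was added right after virus adsorption. At 18 h, viral NP was read by immunofluorescence and corrected for cell number by DAPI. Runs were in triplicate, repeated at least twice, and IC50 came from a dose-response fit.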

[16] = (§5) Inhibition of Influenza A virus nucleoprotein/polymerase acidic protein (1 to 27 residues) complex formation in presence of DNA by surface plasmon resonance analysis; procedure, shortened: as §3
[17] = tested on: Influenza A virus; test: as §5; procedure, shortened: as §3
[18] = Selectivity index, ratio of CC50 for MDCK cells to IC50 for Influenza A virus (A/Udorn/1972 (H3N2)) infected in MDCK cells at MOI of 2 after 18 hrs; assay type: toxicity, cell-based; details: dog, read-out: Ratio CC50/IC50
[19] = Selectivity index, ratio of CC50 for MDCK cells to IC50 for Influenza A virus (A/WSN/1933(H1N1)) infected in MDCK cells at MOI of 10^-3 after 48 hrs; assay type: toxicity, cell-based; details: dog, read-out: Ratio CC50/IC50
[20] = Binding affinity to Influenza A virus nucleoprotein by surface plasmon resonance analysis
[21] = tested on: Influenza A virus; test: Antiviral activity against Influenza A virus (A/WSN/1933(H1N1)) infected in MDCK cells at MOI of 2 assessed as decrease in viral load after 18 hrs by immunofluorescence analysis; assay type: functional, organism-based; procedure, shortened: as §4
[22] = tested on: Influenza A virus; test: Antiviral activity against Influenza A virus (A/Udorn/1972 (H3N2)) infected in MDCK cells at MOI of 0.2 assessed as decrease in viral load after 18 hrs by immunofluorescence analysis; assay type: functional, organism-based
[23] = tested on: Influenza A virus; test: Antiviral activity against Influenza A virus (A/Puerto Rico/8/1934(H1N1)) infected in C57BL/6J mouse assessed as survival at 1 to 8 mg/mouse/day, ip qd treated up to day 2 starting at 5 to 10 mins post infection measured at day 12 relative to control; assay type: functional; procedure, shortened: as §2
[24] = Selectivity index, ratio of CC50 for MDCK cells to IC50 for Influenza A virus (A/WSN/1933(H1N1)) infected in MDCK cells at MOI of 2 after 18 hrs; assay type: toxicity, cell-based; details: dog, read-out: Ratio CC50/IC50
[25] = tested on: Influenza A virus; test: Antiviral activity against Influenza A virus (A/WSN/1933(H1N1)) infected in MDCK cells at MOI of 10^-3 assessed as decrease in viral load after 48 hrs by crystal violet staining-based plaque assay; assay type: functional, organism-based
Procedure, shortened: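 Serum-starved MDCK cells, 0.32 x 10^6 per well, were infected with A/WSN/33 at MOI 10^-3 (multi-cycle). Compound (0.1–500 µM) or vehicle was added immediately after adsorption. After 48 h, titres in clarified supernatant were read by plaque assay with crystal violet. Runs were in triplicate, repeated at least twice, and IC50 came from a dose-response fit.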

[26] = tested on: Influenza A virus; test: Antiviral activity against Influenza A virus (A/Puerto Rico/8/1934(H1N1)) infected in C57BL/6J mouse assessed as recovery of weight loss at 1 mg/mouse/day, ip qd treated up to day 2 starting at 5 to 10 mins post infection measured up to day 12 relative to control; assay type: functional; procedure, shortened: as §2
[27] = Selectivity index, ratio of CC50 for human A549 cells to IC50 for Influenza A virus (A/Udorn/1972 (H3N2)) after 18 hrs; assay type: toxicity; details: read-out: Ratio CC50/IC50
[28] = tested on: Influenza A virus; test: Antiviral activity against Influenza A virus (A/Udorn/1972 (H3N2)) infected in MDCK cells at MOI of 2 assessed as decrease in viral load after 18 hrs by immunofluorescence analysis; assay type: functional, organism-based; procedure, shortened: as §4
[29] = tested on: Influenza A virus; test: Inhibition of Influenza A virus nucleoprotein/polymerase acidic protein (1 to 27 residues) complex formation at 100 nM by surface plasmon resonance analysis; procedure, shortened: as §3
[30] = tested on: A549; test: Downregulation of COX2 level in human A549 cells infected with Influenza A virus at MOI of 2 at 100 uM after 18 hrs in presence of gamma-ATP by immunofluorescence analysis; assay type: cell-based; details: a549, 18 h
Procedure, shortened: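 A549 cells were pretreated with compound for 30 min, then either infected with IAV at MOI 2 for 18 h or activated with 100 µM γ-ATP for 1 h with or without compound. Cells were fixed in 3% PFA and permeabilised with 0.1% triton. COX2 was immunostained overnight with a primary antibody and detected with an Alexa 647 secondary.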

[31] = tested on: Influenza A virus; test: Antiviral activity against Influenza A virus (A/Puerto Rico/8/1934(H1N1)) infected in C57BL/6J mouse assessed as recovery of weight loss at 8 mg/mouse/day, ip qd treated up to day 2 starting at 5 to 10 mins post infection measured up to day 12 relative to control; assay type: functional; procedure, shortened: as §2

With `CCOC(=O)C1=C[C@@H](OC(CC)CC)[C@H](NC(C)=O)[C@@H](N)C1` [OSELTAMIVIR] the Activity [1] was “inactive”, the “fold change (FC)” value [2] was 260 and the Activity [3] was “Active”.

With `COc1ccc2cc(-c3c(C(=O)O)cc(Oc4ccc(N)cc4)cc3C(=O)O)ccc2c1` the IC50 [4] was 21 µM, the selectivity ratio [5] was 10 and the selectivity ratio at 18 h [6] was 619. For the same compound, the Tm [7] was 38 to 47 °C, the CC50 at 48 h [8] was no less than 10 mM and the “inhibition (active/not active)” value [9] was “Active”.

For `COc1ccc2cc(-c3c(C(=O)[O-])cccc3C(=O)[O-])ccc2c1.[Na+].[Na+]`, the “fold change (FC)” value [10] was 6, the IC50 [4] was 1.8 µM and the IC50 [11] was 2000 nM. The Ki [12] was 30 µM, the “Ratio IC50” value [13] was 5 and the Activity [14] was “Dose-dependent effect”. For the same compound, the selectivity ratio [5] was 10, the IC50 [15] was 25 µM and the Activity [1] was “Active”. The “fold change (FC)” value [2] was 120, the IC50 [16] was 30 nM and the inhibition [17] was “Dose-dependent effect”. The selectivity ratio at 18 h [18] was 650, the selectivity ratio at 18 h [6] was 7220 and the selectivity ratio at 48 h [19] was 4480 to 5200. It also gave a Ki [20] of 97 nM, an IC50 [21] of 19 µM and a Tm [7] of 46 °C. The Activity [3] was “Active”, the IC50 [22] was 7 µM and the Survival [23] was 70%. The selectivity ratio at 18 h [24] was 684, the IC50 [25] was 2900 nM and the Activity [26] was “>=95%”. The selectivity ratio at 18 h [27] was 520, the IC50 [28] was 20 µM and the inhibition [29] was “Active”. The Activity [30] was “Non-Toxic”, the Activity [31] was 5% and the “inhibition (active/not active)” value [9] was “Active”.
